Measurements from ChEMBL document CHEMBL1212805, “Evaluation of WLBU2 peptide and 3-O-octyl-sn-glycerol lipid as active ingredients for a topical microbicide formulation targeting Chlamydia trachomatis” (Antimicrob Agents Chemother, 2010).
Calls of active or inactive are those of the source.

Experiments:
Chlamydia trachomatis [1] = assay: Antibacterial activity against Chlamydia trachomatis serovar L2 after 5 mins by MCC assay in presence of simulated vaginal fluid; type: functional; conditions: serovar L2, 5 min
Method in brief: (§1)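 C. trachomatis serovar EBs (5 × 10⁶ IFU/ml) diluted in 100% VFS (zinc-free for SFS), 100% SFS or 10% HSA, mixed 1:1 with five 4-fold SPG dilutions (final 60 μM/30 mM top; 50% VFS, 50% SFS, 5% HSA). After 5 or 120 min, diluted 1:40, inoculated onto McCoy monolayers. Inclusions stained with anti-LPS/FITC after 36–48 h. Inhibition versus no-drug control in the same fluid; MCC is complete inhibition.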

Chlamydia trachomatis [2] = assay: Antibacterial activity against Chlamydia trachomatis serovar E after 120 mins by MCC assay in presence of simulated seminal fluid; type: functional; conditions: 2 h; method in brief: as §1
Chlamydia trachomatis [3] = assay: Antibacterial activity against Chlamydia trachomatis serovar E assessed as change in MCC at pH 4 to 8 after 5 mins by MCC assay in presence of sucrose- phosphate-glutamate buffer; type: functional, organism-based
Method in brief: (§2)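 Compounds and EBs were each diluted in SPG at pH 4, 5.5, 7 or 8 and mixed 1:1, so exposure pH was constant. Five 4-fold dilutions were used (top 60 μM peptide, 30 mM lipid). After 5 or 120 min, the mix was diluted 1:40 in pH 7.5 SPG and plated on McCoy cells. Inclusion counts were compared with a no-drug control at the same pH and time.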

Chlamydia trachomatis [4] = assay: Antibacterial activity against Chlamydia trachomatis serovar L2 at => 6.25 mM after 5 mins relative to control; type: functional
Chlamydia trachomatis [5] = assay: Antibacterial activity against Chlamydia trachomatis serovar D at 1.88 mM at pH 8 after 5 mins by MCC assay in presence of sucrose- phosphate-glutamate buffer; type: functional, organism-based; conditions: in the assay text read “after 120 mins” for “after 5 mins”; method in brief: as §2
[6] = Cytotoxicity against mouse McCoy cells after 48 hrs at =<30 uM by almar blue assay; type: cell-based
Method in brief: (§3)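 Cytotoxicity was tested by running the MCC procedure without inoculum: compound diluted in half with SPG, then diluted 1:40 onto McCoy monolayers and incubated 48 h at 37°C. Read-out by Alamar Blue, MTT and LDH kits. SPG served as negative control and Triton X-100 as positive control. Nontoxic was defined as <10% toxicity in all methods.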

Chlamydia trachomatis [7] = assay: Antibacterial activity against Chlamydia trachomatis serovar L2 after 120 mins by MCC assay in presence of simulated seminal fluid; type: functional; conditions: serovar L2, 2 h; method in brief: as §1
[8] = Cytotoxicity against mouse McCoy cells after 48 hrs at =<30 uM by MCC assay; type: cell-based; method in brief: as §3
Chlamydia trachomatis [9] = assay: Antibacterial activity against Chlamydia trachomatis serovar L2 after 120 mins by MCC assay in presence of simulated vaginal fluid; type: functional; conditions: serovar L2, 2 h; method in brief: as §1
Chlamydia trachomatis [10] = assay: Antibacterial activity against Chlamydia trachomatis serovar D after 5 mins by MCC assay in presence of simulated seminal fluid; type: functional; method in brief: as §1
Chlamydia trachomatis [11] = assay: Antibacterial activity against Chlamydia trachomatis serovar D assessed as change in MCC at pH 4 to 8 after 120 mins by MCC assay in presence of sucrose- phosphate-glutamate buffer; type: functional, organism-based; method in brief: as §2
Chlamydia trachomatis [12] = assay: Antibacterial activity against Chlamydia trachomatis serovar D after 120 mins by MCC assay in presence of simulated seminal fluid; type: functional; conditions: 2 h; method in brief: as §1
Chlamydia trachomatis [13] = assay: Antibacterial activity against Chlamydia trachomatis serovar E after 120 mins by MCC assay in presence of simulated human serum albumin; type: functional; conditions: 2 h; method in brief: as §1
Chlamydia trachomatis [14] = assay: Antibacterial activity against Chlamydia trachomatis serovar D at 1.88 mM at pH 4 after 5 mins by MCC assay in presence of sucrose- phosphate-glutamate buffer; type: functional, organism-based; conditions: in the assay text read “after 120 mins” for “after 5 mins”; method in brief: as §2
Chlamydia trachomatis [15] = assay: Antibacterial activity against Chlamydia trachomatis serovar L2 after 5 mins by MCC assay in presence of simulated seminal fluid; type: functional; conditions: serovar L2, 5 min; method in brief: as §1
Chlamydia trachomatis [16] = assay: Antibacterial activity against Chlamydia trachomatis serovar D at 1.88 mM at pH 5.5 after 5 mins by MCC assay in presence of sucrose- phosphate-glutamate buffer; type: functional, organism-based; conditions: in the assay text read “after 120 mins” for “after 5 mins”; method in brief: as §2
Chlamydia trachomatis [17] = assay: Antibacterial activity against Chlamydia trachomatis serovar E after 5 mins by MCC assay in presence of simulated seminal fluid; type: functional; method in brief: as §1
Chlamydia trachomatis [18] = assay: Antibacterial activity against Chlamydia trachomatis serovar L2 after 120 mins by MCC assay in presence of simulated human serum albumin; type: functional; conditions: serovar L2, 2 h; method in brief: as §1
Chlamydia trachomatis [19] = assay: Antibacterial activity against Chlamydia trachomatis serovar E after 5 mins by MCC assay in presence of simulated human serum albumin; type: functional; method in brief: as §1
Chlamydia trachomatis [20] = assay: Antibacterial activity against Chlamydia trachomatis serovar D after 120 mins by MCC assay in presence of simulated human serum albumin; type: functional; conditions: 2 h; method in brief: as §1
Chlamydia trachomatis [21] = assay: Antibacterial activity against Chlamydia trachomatis serovar D after 5 mins by MCC assay in presence of simulated vaginal fluid; type: functional; method in brief: as §1
Chlamydia trachomatis [22] = assay: Antibacterial activity against Chlamydia trachomatis serovar D assessed as change in MCC at pH 4 to 8 after 5 mins by MCC assay in presence of sucrose- phosphate-glutamate buffer; type: functional, organism-based; method in brief: as §2
Chlamydia trachomatis [23] = assay: Antibacterial activity against Chlamydia trachomatis serovar E assessed as change in MCC at pH 4 to 8 after 120 mins by MCC assay in presence of sucrose- phosphate-glutamate buffer; type: functional, organism-based; method in brief: as §2
Chlamydia trachomatis [24] = assay: Antibacterial activity against Chlamydia trachomatis serovar D after 5 mins by MCC assay in presence of simulated human serum albumin; type: functional; method in brief: as §1
Chlamydia trachomatis [25] = assay: Antibacterial activity against Chlamydia trachomatis serovar E after 120 mins by MCC assay in presence of simulated vaginal fluid; type: functional; conditions: 2 h; method in brief: as §1
Chlamydia trachomatis [26] = assay: Antibacterial activity against Chlamydia trachomatis serovar D after 120 mins by MCC assay in presence of simulated vaginal fluid; type: functional; conditions: 2 h; method in brief: as §1
Chlamydia trachomatis [27] = assay: Antibacterial activity against Chlamydia trachomatis serovar E after 5 mins by MCC assay in presence of simulated vaginal fluid; type: functional; method in brief: as §1
Chlamydia trachomatis [28] = assay: Antibacterial activity against Chlamydia trachomatis serovar L2 after 5 mins by MCC assay in presence of simulated human serum albumin; type: functional; conditions: serovar L2, 5 min; method in brief: as §1
Chlamydia trachomatis [29] = assay: Antibacterial activity against Chlamydia trachomatis serovar L2 at 3.13 mM after 120 mins relative to control; type: functional; conditions: serovar L2, 2 h
Method in brief: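 Serovar L2 EBs (5 × 10⁶ IFU/ml in SPG, pH 7.5) mixed 1:1 with ten 2-fold SPG dilutions (final 50 μM top peptide, 25 mM lipid), exposed 5 or 120 min, diluted 1:40, plated on McCoy cells; fixed with methanol after 36–48 h, anti-LPS/FITC stained. Triplicate wells, three fields each, three independent days; percent inhibition versus no-drug control ± SD.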

CCCCCCCCOC[C@H](O)CO
Non-toxic: Activity [6] | Activity [8]
98.2%: inhibition at 3130 µM (Chlamydia trachomatis [29])
30 mM: MCC (Chlamydia trachomatis [10]) | MCC (Chlamydia trachomatis [15]) | MCC (Chlamydia trachomatis [17]) | MCC (Chlamydia trachomatis [19]) | MCC (Chlamydia trachomatis [24]) | MCC (Chlamydia trachomatis [28])
active: Activity (Chlamydia trachomatis [3]) | Activity (Chlamydia trachomatis [5]) | Activity (Chlamydia trachomatis [11]) | Activity (Chlamydia trachomatis [14]) | Activity (Chlamydia trachomatis [16]) | Activity (Chlamydia trachomatis [22]) | Activity (Chlamydia trachomatis [23])
7.5 mM: MCC (Chlamydia trachomatis [1]) | MCC (Chlamydia trachomatis [2]) | MCC (Chlamydia trachomatis [7]) | MCC (Chlamydia trachomatis [9]) | MCC (Chlamydia trachomatis [12]) | MCC (Chlamydia trachomatis [13]) | MCC (Chlamydia trachomatis [18]) | MCC (Chlamydia trachomatis [20]) | MCC (Chlamydia trachomatis [21]) | MCC (Chlamydia trachomatis [25]) | MCC (Chlamydia trachomatis [26]) | MCC (Chlamydia trachomatis [27])
100%: inhibition (INH) (Chlamydia trachomatis [4])
